# Measured values of several laboratories.
# Protocols differ between the studies behind these lines.
# Cell line: HL-60
# Read-out: cell growth or viability
Compound,method,time,setting,IC50
Nc1ncc(-c2cnn(C3CCNCC3)c2)cc1-c1nnc(CC2CC2)o1,trypan blue,72 h,,678 nM
COc1ccc(C(=O)CC(=O)c2ccc(C(C)(C)C)cc2)cc1,,,dark,~30000 nM
COc1ccc(-c2nc(C(=O)Nc3nnc(-c4cc5ccccc5[nH]4)s3)cc3c2[nH]c2ccccc23)cc1,MTT,72 h,,3830 nM
O=c1[nH]c(=S)n(Cc2ccc(Cl)cc2CNCC(F)(F)F)c2cc[nH]c12,,,,1300 nM
COc1cc(O)c(C(=O)c2ccccc2)cc1S(=O)(=O)O,resazurin,72 h,dark,> 100000 nM
CCCON(Cc1ccc(C(=O)NO)cc1)C(=O)Nc1ccc(N(C)C)cc1,ATP luminescence,72 h,,12900 nM
Cn1c(-c2nnc(NC(=O)c3cc4c([nH]c5ccccc54)c(-c4ccc(F)cc4)n3)s2)cc2ccccc21,MTT,72 h,,37200 nM
CN1c2ccccc2C(=O)N2[C@H](C(=O)Nc3ccc(/C=C/C(=O)NO)cc3)Cc3c([nH]c4ccccc34)[C@@H]12,,,,630 nM
COc1cccc2c1C(=O)c1c(O)c3c(c(O)c1C2=O)C[C@@](O)(C(=O)CO)C[C@@H]3O[C@H]1C[C@H](N)[C@H](O)[C@H](C)O1,MTT,72 h,,1080 nM
CC[C@@H](C)[C@H](N)C(=O)N1Cc2ccccc2C1,ATP luminescence,48 h,,2140 nM
CC(C)C[C@H](NC(=O)[C@H](Cc1ccccc1)NC(=O)c1cnccn1)B(O)O,ATP luminescence,,,4.1 nM
O=C(Nc1nnc(-c2cc3ccccc3[nH]2)s1)c1cc2c([nH]c3ccccc32)c(-c2ccccc2)n1,MTT,72 h,,8250 nM
